Source: ChEMBL document CHEMBL1144046, “2-Methylene 19-nor-25-dehydro-1alpha-hydroxyvitamin D3 26,23-lactones: synthesis, biological activities and molecular basis of passive antagonism” (Bioorg Med Chem, 2008)

How the values were obtained:
[1] = molecular target: T1, Vitamin D3 receptor (Rattus norvegicus, UniProt P13053); experiment: Displacement of [3H]1,25-(OH)2D3 from rat recombinant His-tagged VDR ligand-binding domain expressed in Escherichia coli BL21
T1 sequence (P13053 whole entry): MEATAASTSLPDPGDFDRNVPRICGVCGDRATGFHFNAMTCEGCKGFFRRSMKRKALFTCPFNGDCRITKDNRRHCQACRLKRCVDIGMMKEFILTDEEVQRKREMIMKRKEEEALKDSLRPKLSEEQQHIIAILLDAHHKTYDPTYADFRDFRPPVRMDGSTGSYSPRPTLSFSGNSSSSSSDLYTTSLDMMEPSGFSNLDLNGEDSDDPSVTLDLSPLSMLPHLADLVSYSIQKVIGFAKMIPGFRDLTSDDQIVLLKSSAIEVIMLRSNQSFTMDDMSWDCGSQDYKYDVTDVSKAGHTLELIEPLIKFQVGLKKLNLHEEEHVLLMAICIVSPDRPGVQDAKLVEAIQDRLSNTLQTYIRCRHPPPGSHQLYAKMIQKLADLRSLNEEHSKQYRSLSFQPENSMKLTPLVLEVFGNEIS
Procedure, shortened: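 Crude lysate of E. coli–expressed His-tagged rat VDR-LBD (aa 115–423), diluted 1000-fold in 50 mM Tris, 100 mM KCl, 5 mM DTT, 0.5% Chaps, pH 7.5, BSA 100 µg/mL. Ligand preincubated 1 h RT, then [3H]-1,25-(OH)2D3 (~5000 dpm) 18 h at 4 °C. Dextran-charcoal separation, scintillation counting; at least twice in duplicate; EC50 for 50% displacement.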

[2] = molecular target: T2, Vitamin D3 receptor (Homo sapiens, UniProt P11473); experiment: Agonist activity at human VDR in COS7 cells assessed as induction of transcriptional transactivation after 24 hrs by mouse osteopontin luciferase reporter gene assay; assay type: functional, cell-based, COS-7
T2 sequence (P11473 whole entry): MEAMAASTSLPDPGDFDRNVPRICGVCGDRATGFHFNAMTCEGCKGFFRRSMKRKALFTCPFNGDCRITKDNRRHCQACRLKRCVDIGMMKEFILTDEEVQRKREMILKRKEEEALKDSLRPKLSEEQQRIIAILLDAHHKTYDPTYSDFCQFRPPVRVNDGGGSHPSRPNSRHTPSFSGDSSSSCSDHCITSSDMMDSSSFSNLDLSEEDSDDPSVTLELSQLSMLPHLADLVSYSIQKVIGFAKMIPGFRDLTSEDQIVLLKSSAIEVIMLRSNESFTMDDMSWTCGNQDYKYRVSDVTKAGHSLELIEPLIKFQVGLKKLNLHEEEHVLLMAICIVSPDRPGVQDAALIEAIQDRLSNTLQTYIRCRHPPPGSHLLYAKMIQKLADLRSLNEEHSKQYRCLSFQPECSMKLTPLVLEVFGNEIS

[3] = molecular target: T2, Vitamin D3 receptor; experiment: Antagonist activity at human VDR in COS7 cells assessed as induction of transcriptional transactivation after 24 hrs by mouse osteopontin luciferase reporter gene assay; assay type: functional, cell-based, COS-7
Procedure, shortened: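 Cos7 cells grown in DMEM + 5% FBS, seeded 2 × 10⁴/well; after 24 h lipofected with hVDR expression plasmid, SPPx3-TK-Luc reporter and pRL-CMV control. After 4 h switched to 5% charcoal-treated FCS; next day ligand given with 10 nM 1,25-(OH)2D3 for 24 h. Dual luciferase normalized to internal control; IC50 from dose–response curves.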

[4] = molecular target: T2, Vitamin D3 receptor; experiment: Agonist activity at human VDR in HEK293 cells assessed as induction of transcriptional transactivation after 24 hrs by mouse osteopontin luciferase reporter gene assay; assay type: functional, cell-based
[5] = molecular target: T2, Vitamin D3 receptor; experiment: Antagonist activity at human VDR in HEK293 cells assessed as induction of transcriptional transactivation after 24 hrs by mouse osteopontin luciferase reporter gene assay; assay type: functional, cell-based
Procedure, shortened: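 HEK293 cells in DMEM + 5% FBS with penicillin/streptomycin, 37 °C, 5% CO2; calcium phosphate cotransfection of hVDR expression plasmid and SPPx3-TK-Luc reporter. Compounds added 8 h later with 10 nM 1,25-(OH)2D3; harvest after 16–24 h. Luciferase normalized to β-galactosidase; triplicate; IC50 from dose–response curves.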

EC50 [1] [nM] | EC50 [2] [nM] | IC50 [3] [nM] | EC50 [4] [nM] | IC50 [5] [nM] | SMILES
20 | 150 | 1000 | 200 | 300 | C=C1C[C@@H](C[C@@H](C)[C@H]2CC[C@H]3/C(=C/C=C4C[C@@H](O)C(=C)[C@H](O)C4)CCC[C@]23C)OC1=O
0.7 | 25 | – | 1 | – | C=C1C[C@H](C[C@@H](C)[C@H]2CC[C@H]3/C(=C/C=C4C[C@@H](O)C(=C)[C@H](O)C4)CCC[C@]23C)OC1=O
5 | 10 | 100 | 15 | – | C=C1C[C@H](C[C@H](C)[C@H]2CC[C@H]3/C(=C/C=C4C[C@@H](O)C(=C)[C@H](O)C4)CCC[C@]23C)OC1=O
5 | 6 | 300 | 20 | – | C=C1C[C@@H](C[C@H](C)[C@H]2CC[C@H]3/C(=C/C=C4C[C@@H](O)C(=C)[C@H](O)C4)CCC[C@]23C)OC1=O
